This note sets out measurements from ChEMBL document CHEMBL2069239, “High DNA affinity of a series of peptide linked diaromatic guanidinium-like derivatives” (J Med Chem, 2012).

Test [1] concerns Nucleic Acid. The experiment in a line: Binding affinity to AATT DNA by SPR analysis. The test is classed as nucleic-acid assay. The procedure, abridged:
(§1)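 Biosensor analysis against three immobilized DNA hairpin duplexes in degassed MES buffer (10 mM MES, 1 mM EDTA, 92 mM NaCl, 0.0005% v/v P20, pH 6.25) at 25 °C. A ligand concentration series was injected at 20 μL/min for 5 min, then dissociated for 5 min, with NaCl/NaOH regeneration. K was fitted from steady-state RU versus free ligand using a two-site binding equation.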
(SPR reads the build-up and loss of mass on a sensor chip optically.)

Test [2] deals with Nucleic Acid. The experiment in a line: Binding affinity to (GC)4 DNA by SPR analysis. The format is nucleic-acid assay. In a few lines: as §1
Test [3] deals with Nucleic Acid. Nature of the test: Binding affinity to poly(dA.dT)2 DNA in phosphate buffer by ITC analysis. The format is nucleic-acid assay. The procedure, abridged:
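Calorimetric titration at 25 °C of 2.48 mM compound in 10 mM phosphate buffer into poly(dA·dT)2 in the cell (2 mM). There were 29 injections, spaced 300 s apart. Heat per injection was obtained by integrating the power peak area over time.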
Background: ITC needs no label: the signal is the heat of the interaction.

In test [4] the test system is Nucleic Acid. Nature of the test: Binding affinity to Salmon sperm DNA in phosphate buffer assessed as change in melting temperature by thermal denaturation assay. The test is classed as nucleic-acid assay. Conditions: Salmonidae. In a few lines:
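UV melting of salmon sperm DNA (150 μM base) with compound (15 μM), giving a compound:base ratio of 0.1, in 10 mM sodium phosphate buffer at pH 7. Absorbance at 260 nm was followed from 20 to 90 °C at 1 °C/min, collecting five points per °C, in a 1 cm quartz cell.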

The subject of test [5] is Nucleic Acid. The experiment in a line: Binding affinity to poly(dA.dT)2 DNA in phosphate buffer assessed as change in melting temperature by thermal denaturation assay.
The test system of test [6] is Nucleic Acid. Nature of the test: Binding affinity to DNA assessed as large induced CD signal at 0.5 mM by circular dichroism study. The format is nucleic-acid assay. For orientation: CD spectra are sensitive to the conformation of chiral molecules.
Test [7] concerns Nucleic Acid. The experiment in a line: Binding affinity to poly(dA.dT)2 DNA assessed as large induced CD signal at 0.5 mM by circular dichroism study. The test is classed as nucleic-acid assay.
Test [8] relates to Nucleic Acid. Nature of the test: Binding affinity to (AT)4 DNA by SPR analysis. The format is nucleic-acid assay. The procedure, abridged:
as §1

Test [9] has as its system Nucleic Acid. The experiment in a line: Binding affinity to poly(dA).poly(dT) DNA in MES buffer assessed as change in melting temperature by thermal denaturation assay. The test is classed as nucleic-acid assay.

Active and inactive are the calls of the source. No cut-off for these calls is given here. Some results are limits rather than exact numbers.

As for `N=C(N)Nc1ccc(C(=O)c2ccc(N=C3NCCN3)cc2)cc1`, in test [1], the K is 2.7 ×10⁵ /M.

In the case of `N=C(N)Nc1ccc(Nc2ccc(N=C3NCCN3)cc2)cc1`, the K in test [1] was 6.4 ×10⁵ /M; in [2], less than 1 ×10⁵ /M.

What is called ΔTm is the change in melting temperature against a reference sample. On to `N=C(N)Nc1ccc(NC(=O)c2ccc(NC3=NCCN3)cc2)cc1`, for which the K in test [3] worked out at 1.54 ×10⁵ /M. For the same compound, the figures for the ΔTm in test [4] and in test [5] were 10 °C and 26.1 °C, respectively. Besides, the outcome in test [6] and in test [7] was Active.

For `Nc1ccc2cc3ccc(N)cc3nc2c1`, the K was determined as 12.2 ×10⁵ /M in [8], 5.7 ×10⁵ /M in [1] and 6.5 ×10⁵ /M in test [2].

Turning to `N=C(N)Nc1ccc(NC(=O)c2ccc(NC(=N)N)cc2)cc1`, the K in [8] was 18 ×10⁵ /M; in [1], 71 ×10⁵ /M; in test [2] it was less than 1 ×10⁵ /M. Moreover, the ΔTm turned out to be 11 °C in [4] and 20 °C in [5]. In addition, the result in test [6] and in test [7] was Active.

As for `Nc1ccc(C(=O)Nc2ccc(NC3=NCCN3)cc2)cc1`, the shift in melting temperature (ΔTm) in test [4] came out at 2 °C. For the same compound, the result in [5] and in test [9] was inactive.

For the compound `N=C(N)Nc1ccc(NC(=O)c2ccc(N)cc2)cc1`, the ΔTm in test [4] is 1 °C. Moreover, the outcome in [5] and in test [9] was inactive.

With `O=C(Nc1ccc(NC2=NCCN2)cc1)c1ccc(NC2=NCCN2)cc1`, the K in test [3] was 4.9 ×10⁵ /M; in test [8] it was 47.7 ×10⁵ /M; in [1] it was 93.7 ×10⁵ /M; in test [2], less than 1 ×10⁵ /M. Also, the ΔTm in [4] stood at 12.5 °C; in test [5] it was 29 °C. For the same compound, the outcome in test [6] and in [7] was Active.
